Rows were chosen to be rich in hits. Some 3.1% of all compounds tested hit in one or more screens of this group.
KCNQ1 act – potentiators or activators of KCNQ1 channel, primary screen, cell-based, thallium flux, high-throughput | Potassium voltage-gated channel subfamily KQT member 1 (Homo sapiens), P51787 | CHO-K1 KCNQ1, thallium flux FluxOR fluorescence; hits give high values | B-score at 10 µM | 0.35% of 310,000 active;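 active means fluorescence ratio B-score, a plate-corrected score, at least three library SD, with initial intensity B-score within 5 SD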
Target sequence (P51787 whole entry, looked up): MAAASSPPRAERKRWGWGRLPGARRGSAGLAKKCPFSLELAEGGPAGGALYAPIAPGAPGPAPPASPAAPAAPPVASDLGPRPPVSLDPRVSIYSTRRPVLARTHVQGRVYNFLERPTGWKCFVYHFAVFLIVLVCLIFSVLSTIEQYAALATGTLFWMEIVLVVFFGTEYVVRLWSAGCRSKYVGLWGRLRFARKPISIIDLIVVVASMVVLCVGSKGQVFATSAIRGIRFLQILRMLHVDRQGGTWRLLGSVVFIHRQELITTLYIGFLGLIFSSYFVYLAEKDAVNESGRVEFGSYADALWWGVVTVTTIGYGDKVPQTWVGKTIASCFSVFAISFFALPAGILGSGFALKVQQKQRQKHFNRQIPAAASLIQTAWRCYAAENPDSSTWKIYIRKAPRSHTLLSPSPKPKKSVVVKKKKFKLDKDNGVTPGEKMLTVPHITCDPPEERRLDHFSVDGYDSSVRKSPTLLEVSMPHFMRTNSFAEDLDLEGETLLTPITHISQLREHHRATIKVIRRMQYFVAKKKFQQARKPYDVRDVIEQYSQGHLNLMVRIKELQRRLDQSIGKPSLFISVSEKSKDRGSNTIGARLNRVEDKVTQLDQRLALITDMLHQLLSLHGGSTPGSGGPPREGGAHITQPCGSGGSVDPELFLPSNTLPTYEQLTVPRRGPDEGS
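Assay system: CHO-K1 cells stably expressing KCNQ1; Medium: assay buffer with matched DMSO; Also added: K+/Tl+ depolarizing stimulus; Dosing: single dose; Timing: dye 90 min, compound 20 min, room temperature; Measured by: kinetic FluxOR thallium fluorescence, 10-s 1-Hz baseline, 110-s post-stimulus read; Read-out: peak-minus-minimum fluorescence over initial fluorescence, negative-control normalized, B-scored.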
hERG protect – hERG rescue from dofetilide block, primary screen, cell-based, CHO-hERG, FluxOR thallium flux, dofetilide IC70; Voltage-gated inwardly rectifying potassium channel KCNH2 (Homo sapiens), Q12809; dofetilide IC70 present; activation (rescue from dofetilide block), less the hit threshold, % at 10 µM; 0.51% of 310,000 active; AID 1511, 2009;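 active means activation above the mean of controls blocked by dofetilide plus 5 SD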;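 further: thallium influx through hERG after potassium depolarization seen as dye fluorescence rise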
KCNQ1 inh – inhibitors of human KCNQ1 channel, primary screen, cell-based, thallium flux, high-throughput | CHO-K1 KCNQ1, FluxOR thallium flux fluorescence; hits give high values | B-score at 10 µM | Potassium voltage-gated channel subfamily KQT member 1 (Homo sapiens), P51787 | 1.3% of 310,000 active;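 active means compounds whose thallium flux B-score, printed positive for inhibition, exceeds three library SD while starting fluorescence stays within three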;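 further: channel opened by potassium depolarization with thallium stimulus after 20 min compound exposure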
KCNK9 inh – KCNK9 potassium channel inhibitors, primary screen, HEK293 cells, thallium flux; Potassium channel subfamily K member 9 (Homo sapiens), Q9NPC2; FluxOR thallium flux fluorescence; hits give low values; B-score at 10 µM; 1.2% of 310,000 active;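 active means ratio B-score over 3 SD below the library mean, with starting fluorescence within 5 SD of its mean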;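 further: negative B-score means less thallium flux so channel inhibition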
KCNK3 inh – human KCNK3 channel inhibitors, primary screen, CHO cells, FluxOR thallium flux, B-score. Potassium channel subfamily K member 3 (Homo sapiens), O14649. FluxOR fluorescence; hits give low values. 0.84% of 340,000 active. AID 602410, 2012. B-score at 10 µM;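 active means B-score under library mean minus 4 SD, starting fluorescence ratio at most library mean plus 5 SD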;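 further: more negative B-score means stronger inhibition of thallium flux through KCNK3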
KCNK9 block conf – KCNK9 potassium channel inhibitors, confirmation, HEK293 cells, thallium flux, duplicate | shares compounds with KCNK9 inh | FluxOR thallium flux fluorescence | inhibition, % at 10 µM | 43% of 4,900 active;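 active means thallium signal inhibited by more than 5 SD of the compound-free buffer control wells, on both duplicate plates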
Kir21 sel – mouse Kir2.1 channel inhibition, confirmation, selectivity assay for KCNK9 modulator project, cell-based, HEK293, thallium flux. shares compounds with KCNK9 inh. Kir2.1 cells, FluxOR thallium flux fluorescence. inhibition, % at 10 µM. 4% of 4,900 active. AID 492993, 2010;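 active means thallium signal drop more than 5 SD beyond the mean of the no-compound control wells, seen in both duplicate plates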;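 further: signal is fluorescence rise after thallium addition divided by baseline fluorescence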
HEK293 Tl ctr – thallium flux in non-induced HEK293 cells, confirmation, counter-screen for KCNK9 inhibitor project, cell-based, second counter screen, non-induced KCNK9-HEK293; shares compounds with KCNK9 inh; FluxOR thallium flux; inhibition, % at 10 µM; 40% of 4,900 active;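 active means thallium signal drop beyond 5 SD of the untreated control mean, on both duplicate plates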
Of the large screens only hits and unclear results are named; the others gave an inactive call (follow-up assays come after a bar, where shown); ! = not confirmed by another sample.

CCOC(=O)c1cc(NC(=O)Nc2ccccc2Cl)c(C)nc1C	none
Cc1cc(/C=N/NC(=O)c2c(Br)cnn2C)c(C)n1-c1cccc(Br)c1	KCNK9 inh -12 | KCNK9 block conf 54% | Kir21 sel inactive | HEK293 Tl ctr 29%
COc1cc(OCc2ccccc2)c(C(=O)/C=C/c2ccc3c(c2)OCO3)c(OC)c1OC	KCNK9 inh -8.9 | KCNK9 block conf inactive | Kir21 sel inactive | HEK293 Tl ctr 35%
O=C(Nc1cccc(C(F)(F)F)c1)C1(c2ccccc2)CC1	KCNK9 inh -12 | KCNK9 block conf 53% | Kir21 sel inactive | HEK293 Tl ctr 37%
CC(OC(=O)Cn1cnc2c1c(=O)n(C)c(=O)n2C)C(=O)Nc1ccc(Cl)cc1 (stereo not given)	none
Cn1c(=S)[nH]c2c(c1=O)C(C)(C)Cc1ccccc1-2	none
O=C1c2ccccc2C2=Nc3ccccc3SC(c3cccc(F)c3)C12 (stereo not given)	KCNK9 inh -14.8 | KCNK9 block conf 56.0% | Kir21 sel inactive | HEK293 Tl ctr 56.0%
CC(C)Oc1cccc(C(=O)C2CCCN(C(=O)c3cncs3)C2)c1 (stereo not given)	none
Cc1ccc(CN2CCN(/N=C\C(Br)=C\c3ccccc3)CC2)cc1	none | KCNK9 block conf inactive | Kir21 sel inactive | HEK293 Tl ctr inactive
N#Cc1ccc(-c2nc3cc(Cl)ccc3c(=O)n2O)cc1	none
Cc1[nH]n(-c2ccccc2)c(=O)c1C(C[N+](=O)[O-])c1ccc(Br)cc1 (stereo not given)	none
O=C(NCc1cc(Br)cc(Br)c1OC(=O)c1ccccc1[N+](=O)[O-])c1ccccc1	KCNK9 inh -9.9 | KCNK9 block conf 62% | Kir21 sel inactive | HEK293 Tl ctr 34%
CCOc1cccc(-c2c(C(=O)N/N=C/c3c(F)cccc3Cl)nnn2-c2nonc2N)c1	KCNK9 inh -9.4 | KCNK9 block conf inactive | Kir21 sel inactive | HEK293 Tl ctr inactive
COc1cccc(Nc2nc(-c3cccc(N4C(=O)c5ccccc5C4=O)c3)cs2)c1	none | KCNK9 block conf inactive | Kir21 sel inactive | HEK293 Tl ctr inactive
Cc1ccc(CNC(=O)C2CCN(S(=O)(=O)N3CCCCC3)CC2)cc1	none
CN(CC(=O)NC(=O)NCc1ccccc1)Cc1cccc(Cl)c1Cl	none | KCNK9 block conf inactive | Kir21 sel inactive | HEK293 Tl ctr 22%
Cc1cc(SCC(=O)N/N=C/c2ccc(O)c(O)c2O)c(C)cc1Br	none | KCNK9 block conf inactive | Kir21 sel inactive | HEK293 Tl ctr inactive
CCCCCCCCCCCC(=O)NC(Cc1ccc(OC)c([N+](=O)[O-])c1)C(=O)O (stereo not given)	none | KCNK9 block conf inactive | Kir21 sel inactive | HEK293 Tl ctr inactive
Cc1cc(C(=O)NNC(=O)COc2c(C)cc(Br)cc2C)n[nH]1	none
COc1ccc(CCNc2ncnc3[nH]ncc23)cc1OC	none
CCc1nc(NCCc2ccccn2)c2nnn(Cc3ccccc3F)c2n1	none
CC(OC(=O)CSCC(=O)Nc1ccc(Cl)cc1)C(=O)N(C)Cc1ccccc1 (stereo not given)	none (no result: KCNQ1 act, hERG protect, KCNQ1 inh, KCNK9 inh)
Cc1cc(Cl)cc2c(N=Nc3ccccc3C(=O)O)c(O)[nH]c12	none | KCNK9 block conf inactive | Kir21 sel inactive | HEK293 Tl ctr inactive
Cc1cc(C)cc(CC2CC(=O)N(c3ccc4c(c3)OCCO4)C2=O)c1 (stereo not given)	none | KCNK9 block conf inactive | Kir21 sel inactive | HEK293 Tl ctr inactive
CCc1cc(C(c2ccc(OC)c(OC)c2)N2CCOCC2)c(NC(=O)c2ccccc2)s1 (stereo not given)	none | KCNK9 block conf inactive | Kir21 sel inactive | HEK293 Tl ctr inactive
COc1ccc(Oc2ccc(N/C=C/C(=O)C(C)(C)C)cc2)cc1	none | KCNK9 block conf inactive | Kir21 sel inactive | HEK293 Tl ctr inactive
Cc1nc(C(C)NC(=O)c2cc(COc3ccc(C)c(C)c3)on2)c(C)s1 (stereo not given)	none | KCNK9 block conf inactive | Kir21 sel inactive | HEK293 Tl ctr inactive
Cc1cc(Cl)ccc1C(=O)C1CCCN(C(=O)c2n[nH]c3c2CCCC3)C1 (stereo not given)	none | KCNK9 block conf inactive | Kir21 sel inactive | HEK293 Tl ctr inactive
O=C(CSCc1ccc(Cl)cc1)NCCSCc1ccco1	none | KCNK9 block conf inactive | Kir21 sel inactive | HEK293 Tl ctr inactive
CCC1Nc2ncnc(N3CCCCC3)c2N(Cc2ccc(Br)cc2)C1=O (stereo not given)	KCNK9 inh -11 | KCNK9 block conf 58% | Kir21 sel inactive | HEK293 Tl ctr 30%
CCOC(=O)COc1ccccc1C1Nc2ccccc2C(=O)N1c1cccc(Cl)c1 (stereo not given)	KCNK9 inh -14, KCNK3 inh -11 | KCNK9 block conf 62% | Kir21 sel inactive | HEK293 Tl ctr 34%
O=C(CN1C(=O)NC2(CCCC2)C1=O)NCc1cccc(Cl)c1	none (no result: KCNQ1 act, hERG protect, KCNQ1 inh, KCNK9 inh)
COc1ccc(-c2noc(CN3CCN(c4ccccc4F)CC3)n2)cc1OC	none | KCNK9 block conf inactive | Kir21 sel inactive | HEK293 Tl ctr inactive
CCOC(=O)/C(=C\c1ccccc1)C(=O)c1cc(C(C)=O)c(Nc2ccccc2)s1	none
Cc1ncsc1C(=O)N1N=C2/C(=C/c3ccc(N4CCOCC4)cc3)CCCC2C1c1ccc(N2CCOCC2)cc1 (stereo not given)	none
CN(C)c1ccc(-c2cc3ccccc3c(=O)o2)cc1	none (no result: KCNQ1 act, hERG protect, KCNQ1 inh, KCNK9 inh)
COc1cccc(OC)c1C(=O)Nc1ccc2c(c1)CCCN2S(=O)(=O)c1ccc(C)cc1	none
CC(C)c1ccc(/C=C/C(=O)NCCCc2ccccc2)cc1	KCNQ1 inh 6 | KCNK9 block conf inactive | Kir21 sel inactive | HEK293 Tl ctr inactive
Cc1ccc(C23CC4CC(CC(CC(=O)N5CCOCC5)(C4)C2)C3)cc1	none | KCNK9 block conf inactive | Kir21 sel inactive | HEK293 Tl ctr inactive
Cc1c(C(=O)N2CCC[C@H]2C(N)=O)oc2c(F)cccc12	none | KCNK9 block conf inactive | Kir21 sel inactive | HEK293 Tl ctr inactive
O=C(COC(=O)/C=C/c1ccccc1[N+](=O)[O-])NCc1ccco1	none (no result: KCNQ1 act, hERG protect, KCNQ1 inh, KCNK9 inh)
O=C1CSC(=S)N1/N=C/c1cc(Br)c(O)c(Br)c1	KCNK9 inh -9.8 | KCNK9 block conf 64% | Kir21 sel 57% | HEK293 Tl ctr 70%
COc1ccc(NC(=O)c2ccc3c(c2)S(=O)(=O)N=C2CCCCCN23)cc1S(N)(=O)=O	none (no result: KCNQ1 act, hERG protect, KCNQ1 inh, KCNK9 inh)
COc1ccc(CCCc2nnc(SCC(=O)Nc3cc(C)ccc3C)o2)cc1	none | KCNK9 block conf inactive | Kir21 sel inactive | HEK293 Tl ctr inactive
Cc1ccc(C)c(C2=CSC3=NS(=O)(=O)CCN23)c1	none
CC1CN(S(=O)(=O)c2cccc(C(=O)NCCC3=CCCCC3)c2)CC(C)O1 (stereo not given)	none
